# Experimental data reported in ChEMBL document CHEMBL3352720, “Novel alkylphospholipid-DTC hybrids as promising agents against endocrine related cancers acting via modulation of Akt-pathway” (Eur J Med Chem, 2014).
# Calls of active or inactive are those of the source. No cut-off for these calls is given here.
# Tests used:
# MCF7 [1] = test: Induction of apoptosis in human MCF7 cells assessed as viable cells level at 7 uM incubated for 24 hrs by annexin-V and propidium iodide staining based flow cytometry (reference value: 89.58%); assay type: functional
# MCF7 [2] = test: Induction of cell cycle arrest in human MCF7 cells assessed as accumulation at sub-diploid phase at 7 uM incubated for 24 hrs by propidium iodide staining based FACS assay (reference value: 7.26%); assay type: functional
# MCF7 [3] = test: Induction of apoptosis in human MCF7 cells assessed as necrotic cells level at 7 uM incubated for 24 hrs by annexin-V and propidium iodide staining based flow cytometry (reference value: 2.15%); assay type: functional
# MCF7 [4] = test: Down-regulation of Bcl-2 mRNA expression in human MCF7 cells at 2 to 10 uM incubated for 24 hrs by quantitative real time PCR method; assay type: functional, cell-based
# In short: (§1)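 MCF-7 cells in DMEM/10% FBS were treated for 24 h at the indicated concentrations, then harvested, and mRNA levels were determined by qPCR.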
# MDA-MB-231 [5] = test: Antiproliferative activity against human MDA-MB-231 cells assessed as inhibition of cell proliferation incubated for 18 hrs followed by MTT addition for 4 hrs by MTT assay; assay type: functional, cell-based
# In short: (§2)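 MTT assay. Cells were grown in DMEM with 10% FBS at 37 °C, 5% CO2, 90% relative humidity. 1 × 10⁴ cells per well were seeded and held 24 h, then exposed to compounds diluted in culture medium for 18 h. MTT (5 mg/mL stock) was added for a further 4 h.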
# HEK293 = test: Antiproliferative activity against HEK293 cells assessed as inhibition of cell proliferation incubated for 18 hrs followed by MTT addition for 4 hrs by MTT assay; assay type: cell-based; settings: Homo sapiens; in short: as §2
# MCF7 [6] = test: Induction of mitochondrial membrane potential loss in human MCF7 cells assessed as increase in JC1 dye monomer green fluorescence at 7 uM incubated for 24 hrs by JC1 dye based flow cytometry (reference value: 1.78%); assay type: functional
# MCF7 [7] = test: Potency index, ratio of IC50 for miltefosine to IC50 for test compound against human MCF7 cells by MTT assay; assay type: functional
# MCF7 [8] = test: Down-regulation of cyclin A1 mRNA expression in human MCF7 cells at 2 to 10 uM incubated for 24 hrs by quantitative real time PCR method; assay type: functional, cell-based; in short: as §1
# MCF7 [9] = test: Down-regulation of cyclin A2 mRNA expression in human MCF7 cells at 2 to 10 uM incubated for 24 hrs by quantitative real time PCR method; assay type: functional, cell-based; in short: as §1
# MCF7 [10] = test: Induction of apoptosis in human MCF7 cells assessed as late apoptotic cells level at 7 uM incubated for 24 hrs by annexin-V and propidium iodide staining based flow cytometry (reference value: 1.85%); assay type: functional
# MCF7 [11] = test: Induction of cell cycle arrest in human MCF7 cells assessed as accumulation at G2/M phase at 7 uM incubated for 24 hrs by propidium iodide staining based FACS assay (reference value: 1.47%); assay type: functional
# MDA-MB-231 [12] = test: Inhibition of AKT Ser473 phosphorylation in human MDA-MB-231 cells at 2 uM incubated for 24 hrs by Western blotting method; assay type: cell-based
# In short: (§3)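 After 24 h treatment, cells were washed in ice-cold PBS and lysed in RIPA buffer. Protein was measured by Bradford, equal amounts run on SDS-PAGE and transferred to PVDF. Blots were probed for p-Akt (Ser473) and total Akt, then 1 h with 1:5000 HRP anti-mouse IgG, with chemiluminescent detection. Densitometry was quantified against untreated control.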
# MCF7 [13] = test: Antiproliferative activity against human MCF7 cells assessed as inhibition of cell proliferation incubated for 18 hrs followed by MTT addition for 4 hrs by MTT assay; assay type: functional, cell-based; in short: as §2
# [14] = Antiproliferative activity against human DU145 cells assessed as inhibition of cell proliferation incubated for 18 hrs followed by MTT addition for 4 hrs by MTT assay; assay type: functional, cell-based; settings: DU-145; in short: as §2
# MCF7 [15] = test: Induction of apoptosis in human MCF7 cells assessed as early apoptotic cells level at 7 uM incubated for 24 hrs by annexin-V and propidium iodide staining based flow cytometry (reference value: 6.42%); assay type: functional
# MCF7 [16] = test: Induction of cell cycle arrest in human MCF7 cells assessed as accumulation at S phase at 7 uM incubated for 24 hrs by propidium iodide staining based FACS assay (reference value: 45.21%); assay type: functional
# MCF7 [17] = test: Induction of cell cycle arrest in human MCF7 cells assessed as accumulation at G0/G1 phase at 7 uM incubated for 24 hrs by propidium iodide staining based FACS assay (reference value: 53.32%); assay type: functional
# [18] = Reduction in Bcl-2 protein expression in human DU145 cells at 5 to 15 uM incubated for 24 hrs by Western blotting method; assay type: functional, cell-based; settings: DU-145
# DU-145 [19] = test: Induction of cell cycle arrest in human DU145 cells assessed as accumulation at G0/G1 phase at 5 uM incubated for 24 hrs by propidium iodide staining based FACS assay (reference value: 53.66%); assay type: functional
# DU-145 [20] = test: Induction of apoptosis in human DU145 cells assessed as late apoptotic cells level at 10 uM incubated for 24 hrs by annexin-V and propidium iodide staining based flow cytometry (reference value: 2.96%); assay type: functional
# DU-145 [21] = test: Induction of cell cycle arrest in human DU145 cells assessed as accumulation at S phase at 10 uM incubated for 24 hrs by propidium iodide staining based FACS assay (reference value: 39.44%); assay type: functional
# DU-145 [22] = test: Potency index, ratio of IC50 for miltefosine to IC50 for test compound against human DU145 cells by MTT assay; assay type: functional
# DU-145 [23] = test: Induction of apoptosis in human DU145 cells assessed as early apoptotic cells level at 15 uM incubated for 24 hrs by annexin-V and propidium iodide staining based flow cytometry (reference value: 2.06%); assay type: functional
# DU-145 [24] = test: Induction of cell cycle arrest in human DU145 cells assessed as accumulation at G0/G1 phase at 10 uM incubated for 24 hrs by propidium iodide staining based FACS assay (reference value: 53.66%); assay type: functional
# DU-145 [25] = test: Induction of apoptosis in human DU145 cells assessed as late apoptotic cells level at 15 uM incubated for 24 hrs by annexin-V and propidium iodide staining based flow cytometry (reference value: 2.96%); assay type: functional
# DU-145 [26] = test: Inhibition of AKT Ser473 phosphorylation in human DU145 cells at 15 uM incubated for 24 hrs by Western blotting method; assay type: cell-based; in short: as §3
# DU-145 [27] = test: Induction of cell cycle arrest in human DU145 cells assessed as accumulation at G2/M phase at 15 uM incubated for 24 hrs by propidium iodide staining based FACS assay (reference value: 6.90%); assay type: functional
# DU-145 [28] = test: Induction of cell cycle arrest in human DU145 cells assessed as accumulation at S phase at 15 uM incubated for 24 hrs by propidium iodide staining based FACS assay (reference value: 39.44%); assay type: functional
# DU-145 [29] = test: Induction of apoptosis in human DU145 cells assessed as viable cells level at 10 uM incubated for 24 hrs by annexin-V and propidium iodide staining based flow cytometry (reference value: 93.65%); assay type: functional
# DU-145 [30] = test: Induction of mitochondrial membrane potential loss in human DU145 cells assessed as increase in JC1 dye monomer green fluorescence at 10 uM incubated for 24 hrs by JC1 dye based flow cytometry (reference value: 2.81%); assay type: functional
# DU-145 [31] = test: Increase in Bax protein expression in human DU145 cells at 5 to 15 uM incubated for 24 hrs by Western blotting method; assay type: functional, cell-based
# In short: (§4)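 DU-145 cells were exposed for 24 h and lysed in RIPA buffer. Protein was quantified by Bradford, and equal amounts were run on SDS-PAGE, transferred to PVDF and immunoblotted, with chemiluminescent detection. Bax/Bcl-2 ratio was taken from 3 densitometric scans as mean SE versus control.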
# DU-145 [32] = test: Induction of cell cycle arrest in human DU145 cells assessed as accumulation at G2/M phase at 5 uM incubated for 24 hrs by propidium iodide staining based FACS assay (reference value: 6.90%); assay type: functional
# DU-145 [33] = test: Induction of apoptosis in human DU145 cells assessed as viable cells level at 15 uM incubated for 24 hrs by annexin-V and propidium iodide staining based flow cytometry (reference value: 93.65%); assay type: functional
# DU-145 [34] = test: Induction of apoptosis in human DU145 cells assessed as necrotic cells level at 15 uM incubated for 24 hrs by annexin-V and propidium iodide staining based flow cytometry (reference value: 1.33%); assay type: functional
# DU-145 [35] = test: Induction of apoptosis in human DU145 cells assessed as necrotic cells level at 10 uM incubated for 24 hrs by annexin-V and propidium iodide staining based flow cytometry (reference value: 1.33%); assay type: functional
# [36] = Antiproliferative activity against human PC3 cells assessed as inhibition of cell proliferation incubated for 18 hrs followed by MTT addition for 4 hrs by MTT assay; assay type: functional, cell-based; settings: PC-3; in short: as §2
# DU-145 [37] = test: Induction of apoptosis in human DU145 cells assessed as viable cells level at 5 uM incubated for 24 hrs by annexin-V and propidium iodide staining based flow cytometry (reference value: 93.65%); assay type: functional
# DU-145 [38] = test: Induction of apoptosis in human DU145 cells assessed as early apoptotic cells level at 10 uM incubated for 24 hrs by annexin-V and propidium iodide staining based flow cytometry (reference value: 2.06%); assay type: functional
# DU-145 [39] = test: Induction of apoptosis in human DU145 cells assessed as necrotic cells level at 5 uM incubated for 24 hrs by annexin-V and propidium iodide staining based flow cytometry (reference value: 1.33%); assay type: functional
# DU-145 [40] = test: Induction of mitochondrial membrane potential loss in human DU145 cells assessed as increase in JC1 dye monomer green fluorescence incubated for 24 hrs by JC1 dye based flow cytometry; assay type: functional, cell-based
# DU-145 [41] = test: Induction of cell cycle arrest in human DU145 cells assessed as accumulation at S phase at 5 uM incubated for 24 hrs by propidium iodide staining based FACS assay (reference value: 39.44%); assay type: functional
# DU-145 [42] = test: Increase in Bax/Bcl-2 expression ratio in human DU145 cells at 15 uM incubated for 24 hrs by Western blotting method; assay type: functional, cell-based; in short: as §4
# DU-145 [43] = test: Induction of apoptosis in human DU145 cells assessed as early apoptotic cells level at 5 uM incubated for 24 hrs by annexin-V and propidium iodide staining based flow cytometry (reference value: 2.06%); assay type: functional
# DU-145 [44] = test: Induction of mitochondrial membrane potential loss in human DU145 cells assessed as increase in JC1 dye monomer green fluorescence at 15 uM incubated for 24 hrs by JC1 dye based flow cytometry (reference value: 2.81%); assay type: functional
# DU-145 [45] = test: Induction of mitochondrial membrane potential loss in human DU145 cells assessed as increase in JC1 dye monomer green fluorescence at 5 uM incubated for 24 hrs by JC1 dye based flow cytometry (reference value: 2.81%); assay type: functional
# DU-145 [46] = test: Induction of cell cycle arrest in human DU145 cells assessed as accumulation at G0/G1 phase at 15 uM incubated for 24 hrs by propidium iodide staining based FACS assay (reference value: 53.66%); assay type: functional
# DU-145 [47] = test: Induction of cell cycle arrest in human DU145 cells assessed as accumulation at G2/M phase at 10 uM incubated for 24 hrs by propidium iodide staining based FACS assay (reference value: 6.90%); assay type: functional
# DU-145 [48] = test: Induction of apoptosis in human DU145 cells assessed as late apoptotic cells level at 5 uM incubated for 24 hrs by annexin-V and propidium iodide staining based flow cytometry (reference value: 2.96%); assay type: functional
compound,measurement,setting,value
CCCCCCCCCCOP(=O)(O)OCCSC(=S)N1CCCCC1,Activity,MCF7 [1],43.43%
same,Activity,MCF7 [2],23.81%
same,Activity,MCF7 [3],2.15%
same,Activity,MCF7 [4],Active
same,IC50,MDA-MB-231 [5],24.6 µM
same,IC50,HEK293,70.7 µM
same,Activity,MCF7 [6],44.62%
same,Ratio IC50,MCF7 [7],5
same,Activity,MCF7 [8],Active
same,Activity,MCF7 [9],Active
same,Activity,MCF7 [10],12.76%
same,Activity,MCF7 [11],0%
same,inhibition,MDA-MB-231 [12],Active
same,IC50,MCF7 [13],7.24 µM
same,IC50,[14],29.3 µM
same,Activity,MCF7 [15],41.66%
same,Activity,MCF7 [16],39.01%
same,Activity,MCF7 [17],60.99%
CCCCCCCCCCCCCCCCOP(=O)(O)OCCSC(=S)N1CCCCC1,Activity,[18],Active
same,Activity,DU-145 [19],59.09%
same,Activity,DU-145 [20],4.52%
same,Activity,DU-145 [21],32.94%
same,Ratio IC50,DU-145 [22],2
same,Activity,DU-145 [23],12.65%
same,Activity,DU-145 [24],61.15%
same,Activity,DU-145 [25],6.33%
same,IC50,MDA-MB-231 [5],100 µM
same,inhibition,DU-145 [26],Active
same,IC50,HEK293,> 100 µM
same,Activity,DU-145 [27],5.6%
same,Activity,DU-145 [28],27.27%
same,Activity,DU-145 [29],83.02%
same,Activity,DU-145 [30],30.84%
same,Activity,DU-145 [31],Active
same,Activity,DU-145 [32],5.65%
same,Activity,DU-145 [33],78.81%
same,Activity,DU-145 [34],2.21%
same,Activity,DU-145 [35],1.4%
same,IC50,[36],34.3 µM
same,Activity,DU-145 [37],86.45%
same,Activity,DU-145 [38],11.06%
same,Activity,DU-145 [39],1.64%
same,Activity,DU-145 [40],Dose-dependent effect
same,Activity,DU-145 [41],35.26%
same,Activity,DU-145 [42],Active
same,Activity,DU-145 [43],9%
same,IC50,MCF7 [13],29 µM
same,IC50,[14],14.7 µM
same,Activity,DU-145 [44],9.29%
same,Activity,DU-145 [45],3.68%
same,Activity,DU-145 [46],67.13%
same,Activity,DU-145 [47],5.92%
same,Activity,DU-145 [48],2.91%
